# Test results reported in ChEMBL document CHEMBL4732250, “Investigations on substituted (2-aminothiazol-5-yl)(imidazo[1,2-a]pyridin-3-yl)methanones for the treatment of Alzheimer's disease” (Bioorg Med Chem, 2021).
# Active and inactive are the calls of the source. The calls are words filed in the database; no cut-off is given here.
# Assays:
# [1] = system: Rattus norvegicus; test: Antiinflammatory activity in Sprague-Dawley rat acute model of carrageenan-induced paw edema assessed as inhibition of rat paw edema at 50 mg/kg, po pre treated for 1 hr followed by carrageenan-stimulation and measured after 3 hrs by plethysmometeric method relative to control; format: functional; settings: time 4 hrs
# In short: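 SD rats of either sex, 150–200 g, n = 6, dosed orally in 0.2% agar suspension. After 1 h, 0.1 mL 1% carrageenan in saline injected into the left hind sub-plantar paw. Paw volume measured by mercury plethysmometer before and 3 h after injection. % edema inhibition calculated. Mean ± SEM.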
# [2] = system: Rattus norvegicus; test: Antiinflammatory activity in Sprague-Dawley rat chronic model of formalin-induced paw edema assessed as inhibition of rat paw edema at 50 mg/kg, po pre treated for 1 hr followed by formalin-stimulation and measured after 1 day by plethysmometeric method relative to control; format: functional; settings: 24 h
# In short: (§1)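 Chronic paw edema. Oral pre-dose in 0.2% agar; after 1 h, 0.1 mL 2% formalin in saline injected into the left hind sub-plantar paw, repeated on 5 consecutive days. Paw volume by plethysmometer. % inhibition of edema size relative to disease control, days 1–5. n = 6, mean ± SEM, one-way ANOVA with Tukey's test.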
# [3] = system: Rattus norvegicus; test: Antiinflammatory activity in Sprague-Dawley rat chronic model of formalin-induced paw edema assessed as inhibition of rat paw edema at 50 mg/kg, po pre treated for 1 hr followed by formalin-stimulation and measured after 2 days by plethysmometeric method relative to control; format: functional; settings: 48 h, time 2 day; in short: as §1
# [4] = system: Rattus norvegicus; test: Antiinflammatory activity in Sprague-Dawley rat chronic model of formalin-induced paw edema assessed as inhibition of rat paw edema at 50 mg/kg, po pre treated for 1 hr followed by formalin-stimulation and measured after 3 days by plethysmometeric method relative to control; format: functional; settings: 72 h, time 3 day; in short: as §1
# [5] = system: Rattus norvegicus; test: Antiinflammatory activity in Sprague-Dawley rat chronic model of formalin-induced paw edema assessed as inhibition of rat paw edema at 50 mg/kg, po pre treated for 1 hr followed by formalin-stimulation and measured after 4 days by plethysmometeric method relative to control; format: functional; settings: 96 h, time 4 day; in short: as §1
# [6] = system: Rattus norvegicus; test: Antiinflammatory activity in Sprague-Dawley rat chronic model of formalin-induced paw edema assessed as inhibition of rat paw edema at 50 mg/kg, po pre treated for 1 hr followed by formalin-stimulation and measured after 5 day by plethysmometeric method relative to control; format: functional; settings: 120 h; in short: as §1
# [7] = system: Rattus norvegicus; test: Antialzheimer activity against AlCl3-induced Sprague-Dawley rat assessed as reduction in plaque formation in the cortex region at 50 mg/kg, po after 28 days by congo red staining based microscopic method; format: functional, organism-based; settings: time 28.0 day
# In short: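 Cortical amyloid plaques in Congo red-stained brain sections viewed at 100X. Rats had 28 days of oral dosing in 0.2% agar plus AlCl3 4.2 mg/kg i.p.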
# [8] = system: Rattus norvegicus; test: Antialzheimer activity against AlCl3-induced Sprague-Dawley rat assessed as improved in spatial working memory at 50 mg/kg, po for 7 to 28 days by elevated plus maze test; format: functional, organism-based; settings: time 7-28 day
# [9] = system: Rattus norvegicus; test: Antialzheimer activity against AlCl3-induced Sprague-Dawley rat assessed as improved in learning memory by measuring suppression of CAR at 50 mg/kg, po for 7 to 28 days by pole test; format: functional, organism-based; settings: time 7-28 day
# In short: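 Cook's pole-climbing apparatus used for conditioned avoidance response with foot shock, in acquisition and test sessions. Rats received oral dosing in 0.2% agar plus AlCl3 4.2 mg/kg i.p. daily for 28 days. CAR was recorded on days 7, 14, 21 and 28. n = 6 per group.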
# [10] = system: Rattus norvegicus; test: Antialzheimer activity against AlCl3-induced Sprague-Dawley rat assessed as improved in working memory at 50 mg/kg, po for 7 to 28 days by Y maze test; format: functional, organism-based; settings: time 7-28 day
# In short: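 Y-maze: rats trained for 5 consecutive days. Arm entries recorded; SAP = total entries minus two; % alteration = actual ÷ maximum alteration × 100. Assessed on days 7, 14, 21 and 28 of daily oral dosing in 0.2% agar plus AlCl3 4.2 mg/kg i.p. n = 6, two-way ANOVA with Tukey's test.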
# [11] = Toxicity in AlCl3-induced Sprague-Dawley rat assessed as reduction in HGB level at 50 mg/kg, po after 28 days by automated haematology analyser; format: organism-based; settings: in vivo, 672 h, time 28 day
# In short: (§2)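 On day 29 of the AlCl3 model (28 days of oral dosing), blood was drawn from the retro-orbital sinus under isoflurane into heparinized tubes. Haemoglobin and haematocrit were measured on a haematology analyser.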
# [12] = Toxicity in AlCl3-induced Sprague-Dawley rat assessed as reduction in HCT level at 50 mg/kg, po after 28 days by automated haematology analyser; format: organism-based; settings: in vivo, 672 h, time 28 day; in short: as §2
# [13] = Toxicity in AlCl3-induced Sprague-Dawley rat assessed as reduction in serum albumin level at 50 mg/kg, po after 28 days by automated analyser; format: organism-based; settings: in vivo, 672 h, time 28 day
# In short: (§3)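 Under isoflurane, retro-orbital blood was collected into non-heparinized tubes after the 28-day AlCl3 model with oral dosing. Serum % albumin and total protein were measured on an automated clinical chemistry analyser.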
# [14] = system: Rattus norvegicus; test: Antialzheimer activity against AlCl3-induced Sprague-Dawley rat assessed as reduction in brain LPO activity at 50 mg/kg, po after 28 days by UV-VIS spectrophotometric method; format: functional, organism-based; settings: time 28.0 day
# In short: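 Brain LPO as MDA by the TBA reaction. AlCl3 model: oral dosing in 0.2% agar for 28 days plus AlCl3 4.2 mg/kg i.p. daily. Day-29 brains were homogenized in HBSS pH 7.4 and the pellet resuspended. Reaction with SDS, acetic acid pH 3.5 and TBA at 95 °C for 1 h, then n-butanol:pyridine extraction. Read at 532 nm, extinction coefficient applied, per gram organ. n = 6.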
# [15] = system: Rattus norvegicus; test: Antialzheimer activity against AlCl3-induced Sprague-Dawley rat assessed as change in brain SODactivity at 50 mg/kg, po after 28 days; format: functional, organism-based; settings: time 28.0 day
# In short: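 Brain SOD activity. Rats were dosed orally for 28 days in 0.2% agar suspension, each followed by AlCl3 4.2 mg/kg i.p. Brains were taken on day 29, washed in saline and homogenized in chilled 50 mM Tris pH 8.2. Triton X-100 treatment at 4 °C, 30 min, then centrifugation. Pyrogallol was added and A420 read at 0 and 9 min, per gram fresh tissue. n = 6.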
# [16] = system: Rattus norvegicus; test: Antialzheimer activity against AlCl3-induced Sprague-Dawley rat assessed as reduction in hippocampal neuronal degeneration at 50 mg/kg, po after 28 days by H and E staining based microscopic method; format: functional, organism-based; settings: time 28.0 day
# In short: (§4)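 Hippocampal neuronal degeneration. After 28 days of oral dosing in 0.2% agar with daily AlCl3 4.2 mg/kg i.p., brain sections were HE-stained and hippocampal regions examined at 100X.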
# [17] = Toxicity in AlCl3-induced Sprague-Dawley rat assessed as stomach lesion at 50 mg/kg, po after 28 days by H and E staining based microscopic method; format: organism-based; settings: in vivo, 672 h, time 28 day
# In short: (§5)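 Gastrointestinal damage in AlCl3-model rats, 28 days of oral dosing. Stomach and intestines were washed in cold PBS 0.01 M pH 7.4 and fixed 24 h in 10% neutral buffered formalin. After a 70% ethanol wash, haemorrhagic damage was measured by digital vernier caliper for the lesion index. HE-stained sections examined microscopically.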
# [18] = Toxicity in AlCl3-induced Sprague-Dawley rat assessed as intestine lesion at 50 mg/kg, po after 28 days by H and E staining based microscopic method; format: organism-based; settings: in vivo, 672 h, time 28 day; in short: as §5
# [19] = Toxicity in AlCl3-induced Sprague-Dawley rat assessed as focal erosions in stomach at 50 mg/kg, po after 28 days by H and E staining based microscopic method; format: organism-based; settings: in vivo, 672 h, time 28 day; in short: as §5
# [20] = Toxicity in AlCl3-induced Sprague-Dawley rat assessed as focal erosions in intestine at 50 mg/kg, po after 28 days by H and E staining based microscopic method; format: organism-based; settings: in vivo, 672 h, time 28 day; in short: as §5
# [21] = system: Rattus norvegicus; test: Antiinflammatory activity in Sprague-Dawley rat chronic model of formalin-induced paw edema assessed as inhibition of rat paw edema at 40 mg/kg, po pre treated for 1 hr followed by formalin-stimulation and measured after 1 day by plethysmometeric method relative to control; format: functional; settings: 24 h; in short: as §1
# [22] = system: Rattus norvegicus; test: Antiinflammatory activity in Sprague-Dawley rat chronic model of formalin-induced paw edema assessed as inhibition of rat paw edema at 40 mg/kg, po pre treated for 1 hr followed by formalin-stimulation and measured after 2 days by plethysmometeric method relative to control; format: functional; settings: 48 h, time 2 day; in short: as §1
# [23] = system: Rattus norvegicus; test: Antiinflammatory activity in Sprague-Dawley rat chronic model of formalin-induced paw edema assessed as inhibition of rat paw edema at 40 mg/kg, po pre treated for 1 hr followed by formalin-stimulation and measured after 3 days by plethysmometeric method relative to control; format: functional; settings: 72 h, time 3 day; in short: as §1
# [24] = system: Rattus norvegicus; test: Antiinflammatory activity in Sprague-Dawley rat chronic model of formalin-induced paw edema assessed as inhibition of rat paw edema at 40 mg/kg, po pre treated for 1 hr followed by formalin-stimulation and measured after 4 days by plethysmometeric method relative to control; format: functional; settings: 96 h, time 4 day; in short: as §1
# [25] = system: Rattus norvegicus; test: Antiinflammatory activity in Sprague-Dawley rat chronic model of formalin-induced paw edema assessed as inhibition of rat paw edema at 40 mg/kg, po pre treated for 1 hr followed by formalin-stimulation and measured after 5 days by plethysmometeric method relative to control; format: functional; settings: 120 h, time 5 day; in short: as §1
# [26] = Toxicity in AlCl3-induced Sprague-Dawley rat assessed as stomach lesion index at 5 mg/kg, po after 28 days by H and E staining based microscopic method; format: organism-based; settings: in vivo, 672 h, time 28 day; in short: as §5
# [27] = Toxicity in AlCl3-induced Sprague-Dawley rat assessed as reduction in HGB level at 5 mg/kg, po after 28 days by automated haematology analyser; format: organism-based; settings: in vivo, 672 h, time 28 day; in short: as §2
# [28] = Toxicity in AlCl3-induced Sprague-Dawley rat assessed as reduction in HCT level at 5 mg/kg, po after 28 days by automated haematology analyser; format: organism-based; settings: in vivo, 672 h, time 28 day; in short: as §2
# [29] = Toxicity in AlCl3-induced Sprague-Dawley rat assessed as reduction in serum albumin level at 5 mg/kg, po after 28 days by automated analyser; format: organism-based; settings: in vivo, 672 h, time 28 day; in short: as §3
# [30] = Toxicity in AlCl3-induced Sprague-Dawley rat assessed as reduction in total protein level at 5 mg/kg, po after 28 days by automated analyser; format: organism-based; settings: in vivo, 672 h, time 28 day; in short: as §3
# [31] = system: Rattus norvegicus; test: Antialzheimer activity against AlCl3-induced Sprague-Dawley rat assessed as reduction in hippocampal neuronal degeneration at 5 mg/kg, po after 28 days by H and E staining based microscopic method; format: functional, organism-based; settings: time 28.0 day; in short: as §4
# [32] = Toxicity in AlCl3-induced Sprague-Dawley rat assessed as intestine lesion index at 5 mg/kg, po after 28 days by H and E staining based microscopic method; format: organism-based; settings: in vivo, 672 h, time 28 day; in short: as §5
smiles,measurement,setting,value
Cc1cccn2c(C(=O)c3sc(N)nc3N(C)C)cnc12,inhibition in vivo at 50 mg/kg,[1],81%
same,inhibition in vivo at 50 mg/kg,[2],55%
same,inhibition in vivo at 50 mg/kg,[3],56%
same,inhibition in vivo at 50 mg/kg,[4],56%
same,inhibition in vivo at 50 mg/kg,[5],54%
same,inhibition in vivo at 50 mg/kg,[6],54%
Cc1cccn2c(C(=O)c3sc(N)nc3-c3ccccc3)cnc12,inhibition in vivo at 50 mg/kg,[1],20%
Nc1ncc(C(=O)c2cnc3ccccn23)s1,inhibition in vivo at 50 mg/kg,[1],33%
Cc1cccn2c(C(=O)c3cnc(N)s3)cnc12,inhibition in vivo at 50 mg/kg,[1],31%
Cc1ccn2c(C(=O)c3sc(N)nc3N(C)C)cnc2c1,Activity,[7],Active
same,inhibition in vivo at 50 mg/kg,[1],85%
same,inhibition in vivo at 50 mg/kg,[2],58%
same,inhibition in vivo at 50 mg/kg,[3],67%
same,inhibition in vivo at 50 mg/kg,[4],65%
same,inhibition in vivo at 50 mg/kg,[5],60%
same,inhibition in vivo at 50 mg/kg,[6],63%
same,Activity,[8],Active
same,Activity,[9],Active
same,Activity,[10],Active
same,Activity,[11],Non-Toxic
same,Activity,[12],Non-Toxic
same,Activity,[13],Non-Toxic
same,Activity,[14],Active
same,Activity,[15],Active
same,Activity,[16],Active
same,Activity,[17],Non-Toxic
same,Activity,[18],Non-Toxic
same,Activity,[19],Non-Toxic
same,Activity,[20],Non-Toxic
Cc1ccc(-c2cc(C(F)(F)F)nn2-c2ccc(S(N)(=O)=O)cc2)cc1 [CELECOXIB],inhibition in vivo at 40 mg/kg,[21],67%
same,inhibition in vivo at 40 mg/kg,[22],74%
same,inhibition in vivo at 40 mg/kg,[23],70%
same,inhibition in vivo at 40 mg/kg,[24],70%
same,inhibition in vivo at 40 mg/kg,[25],68%
Cc1ccn2c(C(=O)c3cnc(N)s3)cnc2c1,inhibition in vivo at 50 mg/kg,[1],77%
same,inhibition in vivo at 50 mg/kg,[2],30%
same,inhibition in vivo at 50 mg/kg,[3],24%
same,inhibition in vivo at 50 mg/kg,[4],36%
same,inhibition in vivo at 50 mg/kg,[5],23%
same,inhibition in vivo at 50 mg/kg,[6],18%
Cc1cnc(NC(=O)C2=C(O)c3ccccc3S(=O)(=O)N2C)s1 [MELOXICAM],Activity_index,[26],12.19 mm
same,Activity,[27],Toxic
same,Activity,[28],Toxic
same,Activity,[29],Non-Toxic
same,Activity,[30],Toxic
same,Activity,[31],Active
same,Activity_index,[32],29.15 mm
CN(C)c1nc(N)sc1C(=O)c1cnc2ccccn12,inhibition in vivo at 50 mg/kg,[1],32%
